From ChEMBL document CHEMBL1133633, “Anti-Helicobacter pylori agents. 4. 2-(Substituted guanidino)-4-phenylthiazoles and some structurally rigid derivatives” (2000)
≈ marks a conversion by molar mass, not a printed value.

Tests used:
Clostridium perfringens [1] = assay: Antimicrobial activity was measured against Clostridium perfringens organism.; format: functional
Campylobacter jejuni [2] = assay: Antimicrobial activity was measured against Campylobacter jejuni organism.; format: functional
Helicobacter pylori [3] = assay: Antimicrobial activity was measured against Helicobacter pylori organism.; format: functional, organism-based
Method in brief: (§1)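 Agar dilution. Strains were precultured 3 days at 37 °C on Brucella agar with 3% horse serum and 2% starch, then suspended in buffered saline to McFarland No. 1. A 10²-fold dilution was spotted by multipoint replicator onto Brucella agar with 7% lysed horse blood carrying serial 2-fold drug dilutions. Plates were incubated 3 days at 37 °C under 10% CO₂. MIC is the lowest concentration preventing macroscopic colonial growth. Mean and range come from 10 strains: 8001, 8003, 8004, 8007, 8008, 8009, 8011, 9005, FP1530 and FP1532.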

Neisseria gonorrhoeae [4] = assay: Antimicrobial activity was measured against Neisseria gonorrhoeae organism; format: functional
Neisseria meningitidis [5] = assay: Antimicrobial activity was measured against Neisseria meningitidis organism.; format: functional
Helicobacter pylori [6] = assay: Determined the lowest drug concentration that inhibited macroscopic colonial growth against Helicobacter pylori.; format: functional; method in brief: as §1
Bacteroides fragilis [7] = assay: Antimicrobial activity was measured against Bacteroides fragilis; format: functional, organism-based
Clostridioides difficile [8] = assay: Antimicrobial activity was measured against Clostridium difficile organism.; format: functional
Bacteroides fragilis [9] = assay: Antimicrobial activity was measured against Bacteroides fragilis organism.; format: functional
Cavia porcellus [10] = species: Cavia porcellus; assay: Inhibition of histamine stimulated chronotropic response in isolated guinea pig right atrium (1*10e-6 g/mL); format: functional, Cardiac atrium
Method in brief: (§2)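 Guinea pig right atrial strip, under 0.3-0.6 g initial tension in Tyrode solution at 30 °C, gassed with 95% O₂-5% CO₂; beating rate recorded by transducer. Histamine hydrochloride (1 × 10^-6 g/mL) raised rate. Test compound (1 × 10^-6 g/mL) was added 30 min after histamine washout. Percent inhibition compares histamine-induced rate increases before and 30 min after dosing.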

Helicobacter pylori [11] = assay: The lowest drug concentration that inhibited macroscopic colonial growth against Helicobacter pylori; value ranges from 0.0030-0.05; format: functional; method in brief: as §1
Rattus norvegicus [12] = assay: Inhibition of histamine stimulated gastric acid secretion in lumen perfused stomach of anesthetized rats (1 mg/kg iv); format: functional
Method in brief: (§3)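 Male Sprague-Dawley rats (~250 g), fasted 24 h, anesthetized with urethane 1.25 g/kg ip. The opened stomach was lumen-perfused with saline, and the perfusate was titrated with 25 mM NaOH by autotitrator. Inhibition of histamine-stimulated acid output was measured after 1 mg/kg iv dosing; n = 2.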

Campylobacter jejuni [13] = assay: Antimicrobial activity was measured against Campylobacter jejuni organism. range is between is(12.5-50).; format: functional
Rattus norvegicus [14] = assay: Inhibition of histamine stimulated gastric acid secretion in lumen perfused stomach of anesthetized rats; format: functional; method in brief: as §3
Cavia porcellus [15] = species: Cavia porcellus; assay: Inhibition of histamine stimulated chronotropic response in isolated guinea pig right atrium; format: functional, Cardiac atrium; method in brief: as §2
Helicobacter pylori [16] = assay: The lowest drug concentration that inhibited macroscopic colonial growth against Helicobacter pylori; value ranges from 0.2-0.78; format: functional; method in brief: as §1
Helicobacter pylori [17] = assay: The lowest drug concentration that inhibited macroscopic colonial growth against Helicobacter pylori.; format: functional; method in brief: as §1
Helicobacter pylori [18] = assay: The lowest drug concentration that inhibited macroscopic colonial growth against Helicobacter pylori; value ranges from 3.13-50; format: functional; method in brief: as §1
Helicobacter pylori [19] = assay: microbe, parasite or virus in culture
Campylobacter jejuni [20] = assay: Antimicrobial activity was measured against Campylobacter jejuni organism; range is between ( 0.39-6.25).; format: functional
Clostridioides difficile [21] = assay: Antimicrobial activity was measured against Clostridium difficile organism; range is between (0.1-0.78); format: functional
Clostridium perfringens [22] = assay: Antimicrobial activity was measured against Clostridium perfringens organism; range is between (0.025-0.05); format: functional
Helicobacter pylori [23] = assay: The lowest drug concentration that inhibited macroscopic colonial growth against Helicobacter pylori; value range is between 0.0063-0.1; format: functional; method in brief: as §1
Neisseria gonorrhoeae [24] = assay: Antimicrobial activity was measured against Neisseria gonorrhoeae organism; range is between (0.39-100).; format: functional
Neisseria meningitidis [25] = assay: Antimicrobial activity was measured against Neisseria meningitidis organism; range is between (0.05-0.1).; format: functional
Bacteroides fragilis [26] = assay: Antimicrobial activity was measured against B. fragilis; range is between (0.2-12.5).; format: functional
Helicobacter pylori [27] = assay: The lowest drug concentration that inhibited macroscopic colonial growth against Helicobacter pylori; value ranges from 0.39-0.78; format: functional; method in brief: as §1
Helicobacter pylori [28] = assay: The lowest drug concentration that inhibited macroscopic colonial growth against Helicobacter pylori; Value ranges from 6.25-50; format: functional; method in brief: as §1
Helicobacter pylori [29] = assay: The lowest drug concentration that inhibited macroscopic colonial growth against Helicobacter pylori; value ranges from 0.0125-0.1; format: functional; method in brief: as §1
Helicobacter pylori [30] = assay: The lowest drug concentration that inhibited macroscopic colonial growth against Helicobacter pylori; value ranges from 0.78-6.25; format: functional; method in brief: as §1
Helicobacter pylori [31] = assay: The lowest drug concentration that inhibited macroscopic colonial growth against Helicobacter pylori; Value ranges from 12.5-100; format: functional; method in brief: as §1
Helicobacter pylori [32] = assay: The lowest drug concentration that inhibited macroscopic colonial growth against Helicobacter pylori; value ranges from 0.39-1.56; format: functional; method in brief: as §1
Bacteroides fragilis [33] = assay: Antimicrobial activity was measured against B. fragilis range; Value ranges from 0.39-0.78; format: functional
Campylobacter jejuni [34] = assay: Antimicrobial activity was measured against Campylobacter jejuni organism; Value ranges from 0.78-100; format: functional
Clostridioides difficile [35] = assay: Antimicrobial activity was measured against Clostridium difficile organism; Value ranges from 0.1-0.39; format: functional
Clostridium perfringens [36] = assay: Antimicrobial activity was measured against Clostridium perfringens organism; Value ranges from 0.78-3.13; format: functional
Helicobacter pylori [37] = assay: The lowest drug concentration that inhibited macroscopic colonial growth against Helicobacter pylori; Value ranges from 1.56-25; format: functional; method in brief: as §1
Helicobacter pylori [38] = assay: The lowest drug concentration that inhibited macroscopic colonial growth against Helicobacter pylori;value ranges from 6.25-50; format: functional; method in brief: as §1

Compound: (2,5-Dihydroxy-4,7-dioxo-[1,3,2]dioxabismepan-5-yl)-acetic acid
- MIC (Clostridium perfringens [1]): > 100 µg/mL
- MIC (Campylobacter jejuni [2]): 7.4 µg/mL
- MIC (Helicobacter pylori [3]): 8.7 µg/mL
- MIC (Neisseria gonorrhoeae [4]): 4.7 µg/mL
- MIC (Neisseria meningitidis [5]): 12.5 µg/mL
- MIC (Helicobacter pylori [6]): 18 µg/mL
- MIC (Bacteroides fragilis [7]): 50 µg/mL
- MIC (Clostridioides difficile [8]): 50 µg/mL

Compound: COc1ccccc1CC/N=C(\N)Nc1nc(-c2cccc(CNC(C)=O)c2)cs1
- MIC (Bacteroides fragilis [9]): > 100 µg/mL
- MIC (Clostridium perfringens [1]): > 100 µg/mL
- Inhibition (Cavia porcellus [10]): 72%
- MIC (Helicobacter pylori [11]): 0.017 µg/mL (≈ 0.0401 µM)
- MIC (Neisseria gonorrhoeae [4]): > 100 µg/mL
- MIC (Neisseria meningitidis [5]): > 100 µg/mL
- Inhibition (Rattus norvegicus [12]): 58%
- MIC (Campylobacter jejuni [13]): 20.5 µg/mL (≈ 48.4 µM)
- MIC (Clostridioides difficile [8]): > 100 µg/mL

Compound: CNC(=C[N+](=O)[O-])NCCSCc1ccc(CN(C)C)o1 [RANITIDINE]
- Inhibition (Rattus norvegicus [14]): 72%
- Inhibition (Cavia porcellus [15]): 44%
- MIC (Helicobacter pylori [6]): > 1600 µg/mL

Compound: COc1ccc(CC/N=C(\N)Nc2nc(-c3cccc(CNC(C)=O)c3)cs2)cc1
- Inhibition (Cavia porcellus [10]): 34%
- MIC (Helicobacter pylori [16]): 0.32 µg/mL (≈ 0.756 µM)
- Inhibition (Rattus norvegicus [12]): 10%

Compound: CC(=O)Nc1ccc2c(c1)-c1nc(N=C(N)N)sc1CCO2
- MIC (Helicobacter pylori [17]): > 100 µg/mL

Compound: C/N=C(\N)Nc1nc(-c2cccc(CNC(C)=O)c2)cs1
- MIC (Helicobacter pylori [17]): 14.4 µg/mL (≈ 47.5 µM)

Compound: CC(=O)NCc1cccc(-c2csc(NC(=N)NCCNC(=O)c3ccccc3)n2)c1
- MIC (Helicobacter pylori [18]): 23 µg/mL (≈ 52.7 µM)

Compound: CN/C(=N\CCSCc1nc[nH]c1C)NC#N [CIMETIDINE]
- Inhibition (Cavia porcellus [10]): 43%
- Inhibition (Rattus norvegicus [12]): 53%
- MIC (Helicobacter pylori [19]): 1130 µg/mL (≈ 4480 µM)

Compound: CC1(C)S[C@@H]2[C@H](NC(=O)[C@H](N)c3ccc(O)cc3)C(=O)N2[C@H]1C(=O)O [AMOXICILLIN]
- MIC (Campylobacter jejuni [20]): 2.2 µg/mL (≈ 6.02 µM)
- MIC (Clostridioides difficile [21]): 0.28 µg/mL (≈ 0.766 µM)
- MIC (Clostridium perfringens [22]): 0.027 µg/mL (≈ 0.0739 µM)
- MIC (Helicobacter pylori [23]): 0.021 µg/mL (≈ 0.0575 µM)
- MIC (Neisseria gonorrhoeae [24]): 7.7 µg/mL (≈ 21.1 µM)
- MIC (Neisseria meningitidis [25]): 0.056 µg/mL (≈ 0.153 µM)
- MIC (Bacteroides fragilis [26]): 2.1 µg/mL (≈ 5.75 µM)

Compound: CC(=O)NCc1cccc(-c2csc(NC(=N)NCCOc3ccccc3)n2)c1
- Inhibition (Cavia porcellus [10]): 52%
- MIC (Helicobacter pylori [27]): 0.49 µg/mL (≈ 1.2 µM)
- Inhibition (Rattus norvegicus [12]): 18%

Compound: CC(=O)NCc1cccc(-c2csc(NC(=N)NCCO)n2)c1
- MIC (Helicobacter pylori [28]): 20 µg/mL (≈ 60 µM)

Compound: CC(=O)NCc1cccc(-c2csc(NC(=N)NCCc3ccccc3)n2)c1
- Inhibition (Cavia porcellus [10]): 65%
- Inhibition (Rattus norvegicus [12]): 59%
- MIC (Helicobacter pylori [29]): 0.037 µg/mL (≈ 0.094 µM)

Compound: CC(=O)NCc1cccc(-c2csc(NC(=N)NCCc3ccccn3)n2)c1
- Inhibition (Cavia porcellus [10]): 39%
- MIC (Helicobacter pylori [27]): 0.49 µg/mL (≈ 1.24 µM)
- Inhibition (Rattus norvegicus [12]): 14%

Compound: CC(=O)NCc1cccc(-c2csc(NC(=N)NCCOCc3ccccc3)n2)c1
- MIC (Helicobacter pylori [30]): 2.5 µg/mL (≈ 5.9 µM)

Compound: CC[C@H]1OC(=O)[C@H](C)[C@@H](O[C@H]2C[C@@](C)(OC)[C@@H](O)[C@H](C)O2)[C@H](C)[C@@H](O[C@@H]2O[C@H](C)C[C@H](N(C)C)[C@H]2O)[C@](C)(OC)C[C@@H](C)C(=O)[C@H](C)[C@@H](O)[C@]1(C)O [CLARITHROMYCIN]
- MIC (Helicobacter pylori [6]): 0.057 µg/mL (≈ 0.0762 µM)

Compound: CC(=O)NCc1ccc2c(c1)-c1nc(N=C(N)N)sc1CCO2
- MIC (Helicobacter pylori [31]): 50 µg/mL (≈ 151 µM)

Compound: COCCC/N=C(\N)Nc1nc(-c2cccc(CNC(C)=O)c2)cs1
- Inhibition (Cavia porcellus [10]): 54%
- MIC (Helicobacter pylori [32]): 0.96 µg/mL (≈ 2.66 µM)
- Inhibition (Rattus norvegicus [12]): 87%

Compound: Cc1ncc([N+](=O)[O-])n1CCO [METRONIDAZOLE]
- MIC (Bacteroides fragilis [33]): 0.59 µg/mL (≈ 3.45 µM)
- MIC (Campylobacter jejuni [34]): 30 µg/mL (≈ 175 µM)
- MIC (Clostridioides difficile [35]): 0.2 µg/mL (≈ 1.17 µM)
- MIC (Clostridium perfringens [36]): 1.75 µg/mL (≈ 10.2 µM)
- MIC (Neisseria gonorrhoeae [4]): > 100 µg/mL
- MIC (Neisseria meningitidis [5]): > 100 µg/mL
- MIC (Helicobacter pylori [37]): 5.4 µg/mL (≈ 31.6 µM)

Compound: CC(=O)NCc1cccc(-c2csc(NC(=N)NCCc3c[nH]cn3)n2)c1
- MIC (Helicobacter pylori [38]): 27 µg/mL (≈ 70.4 µM)
